Reference: ChEMBL document CHEMBL1152285 (Bioorg Med Chem Lett, 2008)
The source made the active and inactive calls. The rule behind the calls is not given here.

Tests used:
[1] = Inhibition of histidine-tagged HDAC4 wild type catalytic domain purified from Escherichia coli after 10 mins
In short: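 His-tagged HDAC4 catalytic domain (653-1084) expressed in E. coli. Trifluoroacetamide substrate then added for 1 h at 37 °C. Stopped with developer/TSA; fluorescence read at ex 360/em 460. IC50 values are means of >2 experiments.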

Histone deacetylase 1 = Histone deacetylase 1 (Homo sapiens, UniProt Q13547); assay: Inhibition of HDAC1 purified from HEK293 cells by Western blot; format: cell-free
Sequence of Histone deacetylase 1 (Q13547 whole entry): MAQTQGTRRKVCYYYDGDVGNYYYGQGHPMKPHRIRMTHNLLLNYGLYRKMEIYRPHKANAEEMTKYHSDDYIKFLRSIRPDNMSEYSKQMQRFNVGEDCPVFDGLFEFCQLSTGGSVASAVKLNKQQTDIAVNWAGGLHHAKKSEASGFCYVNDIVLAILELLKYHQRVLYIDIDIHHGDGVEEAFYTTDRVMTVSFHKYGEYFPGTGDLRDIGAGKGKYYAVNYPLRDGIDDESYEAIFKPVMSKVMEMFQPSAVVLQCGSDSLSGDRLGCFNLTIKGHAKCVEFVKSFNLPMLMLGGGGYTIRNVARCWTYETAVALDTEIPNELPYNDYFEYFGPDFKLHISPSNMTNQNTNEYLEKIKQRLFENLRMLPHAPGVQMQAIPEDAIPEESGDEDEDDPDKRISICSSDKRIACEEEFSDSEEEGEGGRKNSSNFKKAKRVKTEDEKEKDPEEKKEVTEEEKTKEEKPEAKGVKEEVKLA

[2] = biological target: T1, Histone deacetylase (Homo sapiens) (UniProt Q13547+O15379+Q9UBN7+Q92769+Q9UQL6+Q8WUI4+Q9BY41+Q96DB2+P56524+Q9UKV0+Q969S8); assay: Inhibition of HDAC in human HCT116 cells assessed as alpha-tubulin deacetylation up to 10 uM after 24 hrs; format: cell-based; conditions: HCT-116
In short: (§1)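 HCT116 cells treated 24 h. Alpha-tubulin acetylation measured, with the signal from 10 µM SAHA taken as 100% activation. Values are means of >2 experiments.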

[3] = Stability in human HCT116 cells S9 fraction by LCMS/MS in presence of NADPH; format: ADME, subcellular
In short: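 S9 at 1 mg/ml with 1 mM NADPH plus a regenerating system, 37 °C with low shaking. Stopped with 1N HCl, centrifuged, supernatant diluted with acetonitrile containing internal standard, analysed by LCMS/MS.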

[4] = biological target: T2, Protein deacetylase HDAC6 (Homo sapiens, UniProt Q9UBN7); assay: Inhibition of HDAC6 purified from HEK293 cells by Western blot; format: cell-free
T2 sequence (Q9UBN7 whole entry): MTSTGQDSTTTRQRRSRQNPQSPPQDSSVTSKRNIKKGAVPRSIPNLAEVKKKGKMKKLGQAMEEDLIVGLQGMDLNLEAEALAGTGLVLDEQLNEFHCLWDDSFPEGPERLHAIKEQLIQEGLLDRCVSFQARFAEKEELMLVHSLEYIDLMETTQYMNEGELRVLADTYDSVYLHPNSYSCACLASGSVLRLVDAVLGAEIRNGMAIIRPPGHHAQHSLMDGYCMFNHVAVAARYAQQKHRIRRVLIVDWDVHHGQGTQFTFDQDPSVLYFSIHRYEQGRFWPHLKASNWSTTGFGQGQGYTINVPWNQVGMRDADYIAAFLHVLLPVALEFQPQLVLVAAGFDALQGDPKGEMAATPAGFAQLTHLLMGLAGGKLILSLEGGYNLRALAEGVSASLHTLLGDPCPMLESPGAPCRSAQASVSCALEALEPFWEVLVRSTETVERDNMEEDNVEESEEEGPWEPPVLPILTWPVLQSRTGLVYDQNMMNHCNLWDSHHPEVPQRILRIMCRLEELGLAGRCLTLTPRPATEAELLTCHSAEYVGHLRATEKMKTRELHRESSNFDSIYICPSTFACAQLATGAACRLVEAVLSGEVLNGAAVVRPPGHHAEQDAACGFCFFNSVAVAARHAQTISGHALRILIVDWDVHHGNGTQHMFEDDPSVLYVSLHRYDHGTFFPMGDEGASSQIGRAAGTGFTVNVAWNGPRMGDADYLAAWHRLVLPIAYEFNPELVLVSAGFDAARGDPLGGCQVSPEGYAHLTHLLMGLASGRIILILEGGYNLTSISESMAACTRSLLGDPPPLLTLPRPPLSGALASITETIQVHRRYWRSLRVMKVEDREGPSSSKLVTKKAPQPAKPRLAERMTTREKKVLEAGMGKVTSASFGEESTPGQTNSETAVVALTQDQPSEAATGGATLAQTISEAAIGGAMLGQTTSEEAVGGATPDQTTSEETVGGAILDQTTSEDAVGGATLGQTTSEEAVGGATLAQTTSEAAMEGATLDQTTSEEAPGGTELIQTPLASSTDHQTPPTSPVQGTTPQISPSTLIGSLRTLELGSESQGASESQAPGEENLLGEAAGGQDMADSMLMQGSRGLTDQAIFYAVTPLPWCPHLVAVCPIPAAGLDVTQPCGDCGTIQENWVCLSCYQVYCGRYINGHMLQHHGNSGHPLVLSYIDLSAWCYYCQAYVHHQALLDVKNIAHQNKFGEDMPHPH

Cytochrome P450 2C9 [5] = biological target: T3, Cytochrome P450 2C9 (Homo sapiens, UniProt P11712); assay: Inhibition of CYP2C9 in human liver microsomes; format: ADME, Microsome
T3 sequence (P11712 whole entry): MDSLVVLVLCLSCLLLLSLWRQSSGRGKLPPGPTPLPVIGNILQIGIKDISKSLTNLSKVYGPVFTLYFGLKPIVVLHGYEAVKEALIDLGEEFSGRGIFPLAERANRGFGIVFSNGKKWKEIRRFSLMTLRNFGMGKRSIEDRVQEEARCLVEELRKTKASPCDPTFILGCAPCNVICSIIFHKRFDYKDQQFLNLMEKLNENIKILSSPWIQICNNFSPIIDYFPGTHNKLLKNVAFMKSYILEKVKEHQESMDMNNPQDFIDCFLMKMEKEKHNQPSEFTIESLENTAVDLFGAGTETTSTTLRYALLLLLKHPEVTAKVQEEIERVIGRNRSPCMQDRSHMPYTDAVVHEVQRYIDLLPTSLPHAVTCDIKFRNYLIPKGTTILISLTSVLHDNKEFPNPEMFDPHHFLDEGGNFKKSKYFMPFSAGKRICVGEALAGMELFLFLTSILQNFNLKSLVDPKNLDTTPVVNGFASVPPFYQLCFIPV
In short: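 Human liver microsomes. Read-out is tritium released as tritiated water on CYP2C9-mediated 4'-hydroxylation of diclofenac tritiated at the 4' position. IC50 values are means of >2 experiments.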

Hepatocyte = assay: Toxicity in human hepatocytes by MTS assay; format: cell-based
Cytochrome P450 2C9 [6] = biological target: T3, Cytochrome P450 2C9; assay: Inhibition of CYP2C9 in human hepatocytes; format: ADME, cell-based, Hepatocyte
In short: (§2)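 Human hepatocytes. Read-out is CYP2C9-mediated 4'-hydroxylation of 4'-tritiated diclofenac, measured as tritiated water. Run without serum and with 10% FBS added. IC50 values are means of >2 experiments.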

[7] = biological target: T1, Histone deacetylase (Homo sapiens); assay: Inhibition of HDAC in human HCT116 cells assessed as alpha-tubulin deacetylation at 50 uM after 24 hrs relative to 10 uM SAHA; format: cell-based; conditions: HCT-116; in short: as §1
Cytochrome P450 2C9 [8] = biological target: T3, Cytochrome P450 2C9; assay: Inhibition of CYP2C9 in human hepatocytes in presence of 10% fetal bovine serum; format: ADME, cell-based, Hepatocyte; in short: as §2
[9] = Stability in human HCT116 cells by LCMS/MS in presence of 10% fetal bovine serum; format: ADME, cell-based, HCT-116
In short: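 Compounds at 1 and 5 µM incubated with HCT116 cells in medium with 10% FBS for up to 24 h. Aliquots taken over time and analysed by LCMS/MS. A cell-free medium control was run. Half-life was derived.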

[10] = biological target: T1, Histone deacetylase (Homo sapiens); conditions: HCT-116, 25 uM
Histone deacetylase 3 = Histone deacetylase 3 (Homo sapiens, UniProt O15379); assay: Inhibition of HDAC3 purified from HEK293 cells by Western blot; format: cell-free
Sequence of Histone deacetylase 3 (O15379 whole entry): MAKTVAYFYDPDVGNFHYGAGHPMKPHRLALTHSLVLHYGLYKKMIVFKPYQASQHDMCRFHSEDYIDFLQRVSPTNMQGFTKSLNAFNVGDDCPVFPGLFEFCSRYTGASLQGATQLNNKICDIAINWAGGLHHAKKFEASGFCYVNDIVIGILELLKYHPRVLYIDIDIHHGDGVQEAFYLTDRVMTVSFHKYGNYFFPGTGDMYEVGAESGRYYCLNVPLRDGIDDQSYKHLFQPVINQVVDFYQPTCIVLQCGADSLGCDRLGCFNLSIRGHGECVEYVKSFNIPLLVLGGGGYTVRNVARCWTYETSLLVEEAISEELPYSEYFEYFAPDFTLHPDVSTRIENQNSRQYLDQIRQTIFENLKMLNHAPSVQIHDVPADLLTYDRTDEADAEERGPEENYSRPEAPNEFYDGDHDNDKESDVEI

Histone deacetylase [11] = assay: Inhibition of HDAC in human HCT116 cells assessed as alpha-tubulin deacetylation; format: cell-based; conditions: hct-116; in short: as §1
[12] = Toxicity in human […] by MTS assay
[13] = biological target: T1, Histone deacetylase (Homo sapiens); assay: Inhibition of HDAC in human HCT116 cells assessed as histone H3 deacetylation up to 10 uM; format: cell-based; conditions: HCT-116
Histone deacetylase [14] = assay: Inhibition of HDAC in human HCT116 cells assessed as histone H3 deacetylation; format: cell-based; conditions: hct-116
[15] = biological target: T1, Histone deacetylase (Homo sapiens); conditions: HCT-116, 50 uM

| IC50 [1] [µM] | IC50 (Histone deacetylase 1) [µM] | half-life [3] [h] | IC50 [4] [µM] | IC50 (Cytochrome P450 2C9 [5]) [µM] | IC50 (Cytochrome P450 2C9 [6]) [µM] | half-life [9] [h] | IC50 (Histone deacetylase 3) [µM] | Compound | Activity (Hepatocyte) | other results |
| --- | --- | --- | --- | --- | --- | --- | --- | --- | --- | --- |
| 0.1 | 0.55 | 0.25 | 0.19 |  |  |  |  | O=C(NCc1ccccc1Cl)c1ccc(C(=O)C(F)(F)F)s1 |  | Activity [2]: inactive |
| 0.48 |  |  | 0.17 | 5 | 8 |  |  | COc1cccc(N2CCN(C(=O)c3ccc(C(=O)C(F)(F)F)s3)CC2)c1 | Non-toxic | inhibition [7]: 50%; IC50 (Cytochrome P450 2C9 [8]): 8 µM |
| 0.013 | 1.6 | 0.333 | 0.41 |  |  |  |  | O=C(c1ncc(C(=O)C(F)(F)F)s1)N1CCc2ccccc21 |  | Activity [2]: inactive |
|  |  | 0.25 | 0.58 |  |  |  |  | O=C(c1ccc(C(=O)C(F)(F)F)[nH]1)N1CCc2ccccc21 |  |  |
| 0.17 | 5 |  | 0.15 |  |  |  |  | C[C@H](NC(=O)c1ccc(C(=O)C(F)(F)F)s1)c1ccccc1 |  |  |
| 0.17 | 0.83 |  | 0.36 | 1.4 | 11 | 3 | 0.84 | CC(NC(=O)c1ccc(C(=O)C(F)(F)F)s1)c1cccc2ccccc12 (stereo not drawn) | Non-toxic | inhibition [10]: 50%; IC50 (Cytochrome P450 2C9 [8]): 17 µM |
| 0.07 | 1.3 |  | 0.16 | 8 | 8 | 2 | 2.8 | O=C(c1ccc(C(=O)C(F)(F)F)s1)N1CCC(c2nnc(-c3ccccc3)o2)CC1 | Non-toxic | IC50 (Cytochrome P450 2C9 [8]): 5 µM |
| 0.075 |  | > 2 |  |  |  |  |  | Cc1noc(-c2ccc(C(=O)C(F)(F)F)s2)n1 |  | EC50 (Histone deacetylase [11]): 6.5 µM |
| 0.51 | 0.89 |  |  |  |  |  | 0.56 | CN(Cc1ccccc1)C(=O)c1ccc(C(=O)C(F)(F)F)s1 |  |  |
| 0.3 | 4.7 |  |  |  |  |  | > 5 | O=C(c1ccc(C(=O)C(F)(F)F)s1)N1CCn2c(-c3ccccc3)cnc2C1 |  |  |
| 0.15 | 1.3 |  | 0.13 |  |  |  | 1.4 | O=C(c1ccc(C(=O)C(F)(F)F)s1)N1CCc2ccccc21 |  |  |
| 0.53 | 4.4 |  | 0.175 | 1.8 | 1.8 | 2 | > 10 | COc1ccc(Cl)cc1N1CCN(C(=O)c2ccc(C(=O)C(F)(F)F)s2)CC1 | Non-toxic | Activity [12]: Non-toxic; Activity [13]: inactive; Activity [2]: inactive |
|  |  | > 2 | 3.32 |  |  |  |  | O=C(NCC1CCCCC1)c1ccc(C(=O)C(F)(F)F)cn1 |  |  |
| 0.09 | 1.6 |  | 0.26 | 13 | 10 | 5 | 1.5 | CC(NC(=O)c1ccc(C(=O)C(F)(F)F)s1)c1ccncc1 (stereo not drawn) | Non-toxic | EC50 (Histone deacetylase [11]): 10 µM; EC50 (Histone deacetylase [14]): > 35 µM; IC50 (Cytochrome P450 2C9 [8]): 3 µM |
| 0.1 |  | 0.333 |  |  |  | 3.5 |  | CN(Cc1ccc2nccnc2c1)C(=O)c1ccc(C(=O)C(F)(F)F)s1 |  | EC50 (Histone deacetylase [11]): 12 µM; inhibition [15]: 40% |
